According to ChEMBL document CHEMBL2406927, “Inhibitory effect of resveratrol dimerized derivatives on nitric oxide production in lipopolysaccharide-induced RAW 264.7 cells” (Bioorg Med Chem Lett, 2013):
Activity calls are given as the source filed them. The rule behind the calls is not given here.

Assays:
RAW264.7 [1] = experiment: Antiinflammatory activity in mouse RAW264.7 cells assessed as LPS-induced NO production at 10 uM treated 2 hrs before LPS challenge measured after 24 hrs
RAW264.7 [2] = experiment: Antiinflammatory activity in mouse RAW264.7 cells assessed as inhibition of LPS-induced NO production treated 2 hrs before LPS challenge measured after 24 hrs; assay type: functional, cell-based
Procedure, shortened: (§1)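 Cells were pretreated with compound for 2 h before LPS (1 μg/mL), then incubated 24 h. NO production was determined by nitrite/nitrate assay and expressed as a percentage of LPS-stimulated cells (means, SEM). IC50 is the concentration giving 50% inhibition of NO production. Data come from at least three independent experiments, each run in duplicate.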

RAW264.7 [3] = experiment: Antiinflammatory activity in mouse RAW264.7 cells assessed as inhibition of LPS-induced NO production at 10 uM treated 2 hrs before LPS challenge measured after 24 hrs; assay type: functional
Procedure, shortened: as §1

RAW264.7 [4] = experiment: Antiinflammatory activity in mouse RAW264.7 cells assessed as inhibition of LPS-induced iNOS expression at 10 uM after 24 hrs by Western blot analysis; assay type: functional, cell-based
Procedure, shortened: (§2)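 Western blot quantitation of iNOS protein, with β-actin as loading control. RAW 264.7 cells were given a 2 h compound pretreatment (5–20 μM), then 1 μg/mL LPS for 24 h. Data come from at least three independent experiments, each performed in duplicate.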

RAW264.7 [5] = experiment: Antiinflammatory activity in mouse RAW264.7 cells assessed as inhibition of IL-1beta release at 10 uM after 24 hrs by ELISA; assay type: functional, cell-based
Procedure, shortened: (§3)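 RAW 264.7 cells were preincubated 2 h with compound (5–20 μM), then stimulated with LPS (1 μg/mL) for 24 h. IL-1β release was measured by ELISA and compared with LPS-stimulated and unstimulated cells. Data come from at least three independent experiments, each run in duplicate.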

RAW264.7 [6] = experiment: Antiinflammatory activity in mouse RAW264.7 cells assessed as inhibition of LPS-induced NO production at 20 uM treated 2 hrs before LPS challenge measured after 24 hrs; assay type: functional, cell-based
Procedure, shortened: as §1

RAW264.7 [7] = experiment: Cytotoxicity against mouse RAW264.7 cells up to 20 uM; assay type: cell-based
RAW264.7 [8] = experiment: Antiinflammatory activity in mouse RAW264.7 cells assessed as inhibition of LPS-induced iNOS protein expression incubated for 2 hrs prior to LPS challenge measured after 24 hrs by Western blot analysis; assay type: functional, cell-based
Procedure, shortened: as §2

JNK1/JNK2 (Mus musculus) = JNK1/JNK2 (Mus musculus) (UniProt Q91Y86+Q9WTU6); experiment: Inhibition of LPS-induced JNK1/2 phosphorylation in mouse RAW264.7 cells after 45 mins by Western blot analysis; assay type: cell-based
Sequence of JNK1/JNK2 (Mus musculus) (Q91Y86 whole entry, looked up): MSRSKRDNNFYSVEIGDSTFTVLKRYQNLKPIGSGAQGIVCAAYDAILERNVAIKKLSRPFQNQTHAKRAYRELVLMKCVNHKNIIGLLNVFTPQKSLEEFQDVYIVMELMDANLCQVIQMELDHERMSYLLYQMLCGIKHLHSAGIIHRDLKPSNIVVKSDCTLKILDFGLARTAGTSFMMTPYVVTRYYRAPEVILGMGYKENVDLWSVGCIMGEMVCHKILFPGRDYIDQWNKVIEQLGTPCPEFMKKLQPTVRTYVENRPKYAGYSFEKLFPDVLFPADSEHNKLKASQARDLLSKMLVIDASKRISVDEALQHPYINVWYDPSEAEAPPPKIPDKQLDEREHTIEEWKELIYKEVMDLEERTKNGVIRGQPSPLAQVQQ
Sequence of JNK1/JNK2 (Mus musculus) (Q9WTU6 whole entry, looked up): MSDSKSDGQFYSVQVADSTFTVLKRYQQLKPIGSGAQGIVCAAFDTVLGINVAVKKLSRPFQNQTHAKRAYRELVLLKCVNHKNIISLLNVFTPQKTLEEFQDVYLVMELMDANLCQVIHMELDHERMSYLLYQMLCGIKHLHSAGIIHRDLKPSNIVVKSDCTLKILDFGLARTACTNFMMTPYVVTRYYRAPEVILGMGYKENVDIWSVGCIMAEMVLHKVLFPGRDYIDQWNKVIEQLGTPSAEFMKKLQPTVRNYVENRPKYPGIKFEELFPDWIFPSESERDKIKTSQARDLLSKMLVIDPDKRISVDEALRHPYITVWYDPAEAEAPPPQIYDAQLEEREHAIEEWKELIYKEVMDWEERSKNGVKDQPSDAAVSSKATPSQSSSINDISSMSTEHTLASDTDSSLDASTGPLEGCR
Procedure, shortened: (§4)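 Phosphorylation of p38, JNK1/2 and ERK1/2 was detected by Western blot 45 min after LPS stimulation of RAW 264.7 cells. Each phospho-band was quantified against its total kinase as loading control. Data come from at least three independent experiments, each run in duplicate.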

[9] = biological target: MAP kinase p38 (Mus musculus) (UniProt P47811+O08911+Q9WUI1+Q9Z1B7); experiment: Inhibition of LPS-induced p38 MAPK phosphorylation in mouse RAW264.7 cells after 45 mins by Western blot analysis; assay type: cell-based
Procedure, shortened: as §4

RAW264.7 [10] = experiment: Antiinflammatory activity in mouse RAW264.7 cells assessed as inhibition of LPS-induced IL-1beta release incubated for 2 hrs prior to LPS challenge measured after 24 hrs by ELISA; assay type: functional, cell-based
Procedure, shortened: as §3

RAW264.7 [11] = experiment: Antiinflammatory activity in mouse RAW264.7 cells assessed as inhibition of IL-1beta release at 20 uM after 24 hrs by ELISA; assay type: functional, cell-based
Procedure, shortened: as §3

RAW264.7 [12] = experiment: Antiinflammatory activity in mouse RAW264.7 cells assessed as inhibition of LPS-induced iNOS expression at 20 uM after 24 hrs by Western blot analysis; assay type: functional, cell-based
Procedure, shortened: as §2

[13] = Mus musculus, RAW264.7, read-out: IC50

Row | Structure (SMILES) | NO production % at 10 µM (RAW264.7 [1]) | IC50 (RAW264.7 [2]; [13]) | further results
1 | COc1ccc([C@@H]2c3c(OC)cc(OC)cc3C(=O)[C@H]2c2cc(OC)cc(OC)c2)cc1 | 60.9% | > 200 µM | 
2 | COc1ccc([C@@H]2c3c(OC)cc(OC)cc3C(SCc3ccccc3)[C@H]2c2cc(OC)cc(OC)c2)cc1 (stereo not given in full) | 78.1% | > 200 µM | 
3 | COc1ccc([C@@H]2c3c(OC)cc(OC)cc3C(SCc3ccc(Cl)cc3)[C@H]2c2cc(OC)cc(OC)c2)cc1 (stereo not given in full) | 79.8% | > 200 µM | 
4 | COc1cc(OC)cc([C@@H]2/C(=C\c3ccccc3)c3cc(OC)cc(OC)c3[C@H]2c2ccccc2)c1 | 108% | > 200 µM | 
5 | C[S+]([O-])c1ccc(-c2nc(-c3ccc(F)cc3)c(-c3ccncc3)[nH]2)cc1 (stereo not given) |  |  | inhibition (RAW264.7 [3]): Active; inhibition (RAW264.7 [4]): Active; inhibition (RAW264.7 [5]): Active
6 | COc1cc(OC)cc([C@@H]2C(O)c3cc(OC)cc(OC)c3[C@H]2c2ccc(F)cc2)c1 (stereo not given in full) | 54% |  | IC50 (RAW264.7 [2]; raw264.7): Not Active
7 | Oc1ccc(/C=C2/c3cc(O)cc(O)c3[C@@H](c3ccc(O)cc3)[C@@H]2c2cc(O)cc(O)c2)cc1 | 70% |  | IC50 (RAW264.7 [2]; raw264.7): Not Active
8 | COc1cccc(-c2cc(=O)c3ccccc3o2)c1N |  |  | inhibition (RAW264.7 [3]): inactive; inhibition (RAW264.7 [4]): inactive; inhibition (RAW264.7 [5]): inactive
9 | COc1ccc([C@@H]2c3c(OC)cc(OC)cc3C(C(O)c3ccc(C)cc3)[C@H]2c2cc(OC)cc(OC)c2)cc1 (stereo not given in full) | 63.5% | 26.5 µM | 
10 | COc1cc(OC)cc([C@@H]2C(O)c3cc(OC)cc(OC)c3[C@H]2c2ccccc2)c1 (stereo not given in full) | 49.5% | 3.38 µM | inhibition (RAW264.7 [6]): Active; Activity (RAW264.7 [7]): Non-toxic; inhibition (RAW264.7 [8]): Dose-dependent effect; inhibition (JNK1/JNK2 (Mus musculus)): Dose-dependent effect; inhibition [9]: Dose-dependent effect; inhibition (RAW264.7 [10]): Dose-dependent effect; inhibition (RAW264.7 [2]): Dose-dependent effect; inhibition (RAW264.7 [11]): Active; inhibition (RAW264.7 [12]): Active
11 | COc1ccc(/C=C2/c3cc(OC)cc(OC)c3[C@@H](c3ccc(OC)cc3)[C@@H]2c2cc(OC)cc(OC)c2)cc1 | 56.1% | 6.26 µM | 
12 | O=C1c2cc(O)cc(O)c2[C@@H](c2ccc(O)cc2)[C@@H]1c1cc(O)cc(O)c1 [ISOPAUCIFLORAL F] | 97.1% | > 200 µM | 
13 | COc1ccc([C@@H]2c3c(OC)cc(OC)cc3C(SCc3ccc(C)cc3)[C@H]2c2cc(OC)cc(OC)c2)cc1 (stereo not given in full) | 86.3% | > 200 µM | 
14 | COc1ccc([C@@H]2c3c(OC)cc(OC)cc3/C(=C/c3ccc(F)cc3)[C@H]2c2cc(OC)cc(OC)c2)cc1 | 95.9% | > 200 µM | 
15 | COc1cc(OC)cc([C@@H]2C(=O)c3cc(OC)cc(OC)c3[C@H]2c2ccc(F)cc2)c1 | 57.4% | 44.8 µM | 
16 | COc1ccc([C@@H]2c3c(OC)cc(OC)cc3C(SCc3ccc(F)cc3)[C@H]2c2cc(OC)cc(OC)c2)cc1 (stereo not given in full) | 92.5% | > 200 µM | 
17 | COc1ccc(C(O)C2c3cc(OC)cc(OC)c3[C@@H](c3ccc(OC)cc3)[C@@H]2c2cc(OC)cc(OC)c2)cc1 (stereo not given in full) | 77% | > 200 µM | 

Row | Structure (SMILES) | NO production % at 10 µM (RAW264.7 [1]) | IC50 (RAW264.7 [2]; [13]) | further results
18 | COc1ccc(CSC2c3cc(OC)cc(OC)c3[C@@H](c3ccc(OC)cc3)[C@@H]2c2cc(OC)cc(OC)c2)cc1 (stereo not given in full) | 70.5% | 12.5 µM | 
19 | COc1cc(OC)cc([C@@H]2C(SCc3ccccc3)c3cc(OC)cc(OC)c3[C@H]2c2ccccc2)c1 (stereo not given in full) | 75.9% | > 200 µM | 
20 | COc1ccc([C@@H]2c3c(OC)cc(OC)cc3C(C(O)c3ccccc3)[C@H]2c2cc(OC)cc(OC)c2)cc1 (stereo not given in full) | 75.4% | > 200 µM | 
21 | COc1ccc(C(O)C2c3cc(OC)cc(OC)c3[C@@H](c3ccccc3)[C@@H]2c2cc(OC)cc(OC)c2)cc1 (stereo not given in full) | 67.8% | 16.5 µM | 
22 | COc1ccc([C@@H]2c3c(OC)cc(OC)cc3C(C(O)c3ccc(Cl)cc3)[C@H]2c2cc(OC)cc(OC)c2)cc1 (stereo not given in full) | 77.5% | > 200 µM | 
23 | COc1ccc([C@@H]2c3c(OC)cc(OC)cc3/C(=C/c3ccc(Cl)cc3)[C@H]2c2cc(OC)cc(OC)c2)cc1 | 90.7% | > 200 µM | 
24 | COc1cc(OC)cc([C@@H]2C(=O)c3cc(OC)cc(OC)c3[C@H]2c2ccccc2)c1 | 66% | 27.1 µM | 
25 | COc1ccc([C@@H]2c3c(OC)cc(OC)cc3/C(=C/c3ccc(C)cc3)[C@H]2c2cc(OC)cc(OC)c2)cc1 | 99.2% | > 200 µM | 
26 | COc1ccc(CSC2c3cc(OC)cc(OC)c3[C@@H](c3ccccc3)[C@@H]2c2cc(OC)cc(OC)c2)cc1 (stereo not given in full) | 72.4% | > 200 µM | 
27 | COc1ccc([C@@H]2c3c(OC)cc(OC)cc3[C@H]3[C@H](c4ccc(OC)cc4)c4c(OC)cc(OC)cc4[C@@H]23)cc1 | 80.2% | > 200 µM | 
28 | COc1cc(OC)cc([C@@H]2C(C(O)c3ccccc3)c3cc(OC)cc(OC)c3[C@H]2c2ccccc2)c1 (stereo not given in full) | 59.5% | 21.6 µM | 
29 | COc1ccc([C@@H]2c3c(OC)cc(OC)cc3/C(=C/c3ccccc3)[C@H]2c2cc(OC)cc(OC)c2)cc1 | 88.2% | > 200 µM | 
30 | Oc1c2ccccc2c2c3c(cccc13)N=N2 |  |  | inhibition (RAW264.7 [3]): Active; inhibition (RAW264.7 [4]): Active; inhibition (RAW264.7 [5]): Active
31 | COc1ccc([C@@H]2c3c(OC)cc(OC)cc3C(O)[C@H]2c2cc(OC)cc(OC)c2)cc1 (stereo not given in full) | 58.3% | 7.87 µM | 
32 | COc1ccc(/C=C2/c3cc(OC)cc(OC)c3[C@@H](c3ccccc3)[C@@H]2c2cc(OC)cc(OC)c2)cc1 | 84.3% | > 200 µM | 
33 | COc1ccc([C@@H]2c3c(OC)cc(OC)cc3C(C(O)c3ccc(F)cc3)[C@H]2c2cc(OC)cc(OC)c2)cc1 (stereo not given in full) | 81.4% | > 200 µM | 
34 | Oc1ccc([C@@H]2c3c(O)cc(O)cc3[C@H]3[C@H](c4ccc(O)cc4)c4c(O)cc(O)cc4[C@@H]23)cc1 (relative stereo) [PALLIDOL] | 89.3% | > 200 µM | 
